# Experimental data as given in PMC6289288 (Journal of hazardous materials, 2018).
# Read-outs that look alike come from different tables or passages of the source.
# How the values were obtained:
# [1] = laboratory settings; cited from earlier work
# [2] = system: Zebrafish (Danio rerio) embryos; assay: Zebrafish embryo developmental toxicity assay; type: in vivo; conditions: for Zebrafish mortality: 120 hpf
# In short: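 Embryos with intact chorions were exposed from 6 to 120 hpf in embryo medium to 0.064–640 μM test compound. All wells contained 0.64% DMSO, and there were 32 embryos per concentration and control. Plates were kept at 28 °C in the dark. At 24 hpf, mortality, developmental delay, spontaneous movement and notochord were scored. At 120 hpf, mortality, edemas, morphological abnormalities, circulation, swim bladder and touch response were scored.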
# [3] = system: H1299, a human lung cell line; assay: MTS cytotoxicity assay; type: cell-based; conditions: read-out: MTS IC50 72 h; H1299, 72 h, mean ± SD, n = 2–7
# [4] = Measured at pH 8; ref Palos Pacheco et al. [25]; cited from earlier work
# Aliivibrio fischeri = assay: Microtox acute toxicity assay; type: cell-based; conditions: n=3, mean ± SD
# In short: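 Aliivibrio fischeri bioluminescence assay, run in triplicate. A 2 mM stock was osmotically adjusted and then 1:1 serially diluted in Microtox diluent to 9 concentrations (3.5–889 μM). Diluent alone served as the toxicant-free control. Light output was read before mixing with bacteria and again at 5, 15 and 30 min. EC50 is the concentration halving bioluminescence relative to the control at each time point.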
# [5] = system: H1299, a human lung cell line; assay: xCELLigence Real-Time Cell Analysis; type: cell-based; conditions: read-out: xCELLigence IC50 72 h; H1299, 72 h, n=3, mean ± SD
# [6] = read-out: Microtox EC50 5 min, 5 min exposure
# [7] = read-out: Microtox EC50 15 min, 15 min exposure
# [8] = read-out: Microtox EC50 30 min, 30 min exposure
structure (smiles),measurement,setting,value
"CCCCC(CC)COC(=O)CC(C(=O)OCC(CC)CCCC)S(=O)(=O)O (stereo not shown) [bis-(2-ethylhexyl) sulfosuccinate (DOSS), bis-(2-ethylhexyl) sulfosuccinate]",Biodegradability,[1],biodegradable
"CCCCCCCC(CC(=O)O)OC(=O)CC(CCCCCCC)O[C@@H]1O[C@@H](C)[C@H](O)[C@@H](O)[C@H]1O (stereo partly drawn) [Rha-C10-C10 (S,S), rhamnosyl-β-hydroxydecanoyl-β-hydroxydecanoate]",Zebrafish mortality,"[2]; 6.4 μM, n = 32",19%
same,IC50,[3],125 ± 18.6 µM
same,Area,[4],94 ± 8 Å^2 molecule^−1
same,CMC,[4],201 ± 51 µM
same,Minimum Surface Tension,[4],29.5 ± 0.2 mN m^−1
same,EC50,Aliivibrio fischeri; [6],64.3 ± 8.5 µM
same,EC50,Aliivibrio fischeri; [7],42.6 ± 4.4 µM
same,EC50,Aliivibrio fischeri; [8],38.8 ± 3.7 µM
same,IC50,[5],108 ± 5.3 µM
"CCCCCCCC(CC(=O)O)OC(=O)CC(CCCCCCC)O[C@@H]1O[C@@H](C)[C@H](O)[C@@H](O)[C@H]1O (stereo partly drawn) [Rha-C10-C10 (R,R), rhamnosyl-β-hydroxydecanoyl-β-hydroxydecanoate]",Zebrafish mortality,"[2]; 640 μM, n = 32, exposure from 6 to 120 hpf",not associated with mortality
same,Developmental effects (22 developmental endpoints),"[2]; 0.064–640 μM, 24 and 120 hpf",no developmental effects
same,IC50,[3],129.7 ± 1.1 µM
same,Area,[4],119 ± 10 Å^2 molecule^−1
same,CMC,[4],270 ± 77 µM
same,Minimum Surface Tension,[4],28.1 ± 0.2 mN m^−1
same,EC50,Aliivibrio fischeri; [6],78.7 ± 4 µM
same,EC50,Aliivibrio fischeri; [7],53.8 ± 3.3 µM
same,EC50,Aliivibrio fischeri; [8],47.3 ± 1.2 µM
same,IC50,[5],122 ± 9.1 µM
"CCCCCCCC(CC(=O)O)OC(=O)CC(CCCCCCC)O[C@@H]1O[C@@H](C)[C@H](O)[C@@H](O)[C@H]1O (stereo partly drawn) [Rha-C10-C10 (S,R), rhamnosyl-β-hydroxydecanoyl-β-hydroxydecanoate]",IC50,[3],103 ± 31.9 µM
same,Area,[4],105 ± 4 Å^2 molecule^−1
same,CMC,[4],180 ± 24 µM
same,Minimum Surface Tension,[4],28.5 ± 0.2 mN m^−1
same,EC50,Aliivibrio fischeri; [6],61.9 ± 4.7 µM
same,EC50,Aliivibrio fischeri; [7],39.6 ± 2.9 µM
same,EC50,Aliivibrio fischeri; [8],36.6 ± 2.9 µM
same,IC50,[5],111 ± 6.2 µM
